{"source": "ChEMBL document CHEMBL4813947", "about": "“New dual ATP-competitive inhibitors of bacterial DNA gyrase and topoisomerase IV active against ESKAPE pathogens” (Eur J Med Chem, 2021)", "key": {"Escherichia coli [1]": {"system": "Escherichia coli", "assay": "Antibacterial activity against wild type Escherichia coli MG1655 assessed as inhibition of bacterial growth by CLSI protocol based broth microdilution assay", "assay_type": "functional", "how_it_was_run": "(§1)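 Minimum inhibitory concentration by standard serial broth microdilution following CLSI guidelines. Medium was MHBII broth (22 g/L powder: beef extract, casein acid hydrolysate, starch), with MHBII agar (14 g agar per L broth). Where noted, assayed without and with efflux pump substrate phenylalanine-arginine β-naphthylamide (PAβN).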"}, "Klebsiella pneumoniae": {"system": "Klebsiella pneumoniae", "assay": "Antibacterial activity against Klebsiella pneumoniae ATCC 10031 assessed as inhibition of bacterial growth by CLSI protocol based broth microdilution assay", "assay_type": "functional"}, "Staphylococcus aureus [2]": {"system": "Staphylococcus aureus", "assay": "Ratio of MIC for methicillin-resistant Staphylococcus aureus ATCC 43300 harboring GyrB T173A mutant to MIC for methicillin-resistant wild type Staphylococcus aureus ATCC 43300", "assay_type": "functional"}, "Staphylococcus aureus [3]": {"system": "Staphylococcus aureus", "assay": "Antibacterial activity against methicillin-resistant Staphylococcus aureus ATCC 43300 assessed as inhibition of bacterial growth by CLSI protocol based broth microdilution assay", "assay_type": "functional", "how_it_was_run": "as §1"}, "[4]": {"assay": "Ratio of genotoxicity in CHO-K1 cells by invitro micronucleus test to MIC for methicillin-resistant wild type Staphylococcus aureus ATCC 43300", "assay_type": "toxicity, cell-based", "settings": "hamster"}, "Escherichia coli [5]": {"system": "Escherichia coli", "assay": "Antibacterial activity against Escherichia coli MG1655 in presence of efflux pump inhibitor PAbetaN assessed as inhibition of bacterial growth by CLSI protocol based broth microdilution assay", "assay_type": "functional"}, "Staphylococcus aureus [6]": {"system": "Staphylococcus aureus", "assay": "Antibacterial activity against Staphylococcus aureus ATCC 29213 assessed as inhibition of bacterial growth by CLSI protocol based broth microdilution assay", "assay_type": "functional"}, "[7]": {"assay": "Drug metabolism in rat liver S9 fraction assessed as hydroxylated benzothiazole ring metabolite", "assay_type": "ADME, subcellular"}, "[8]": {"system": "human topoisomerase 2alpha", "assay": "Selectivity ratio of IC50 for inhibition of human topoisomerase 2alpha to IC50 for inhibition of Escherichia coli DNA gyrase", "assay_type": "toxicity", "settings": "read-out: Ratio IC50"}, "[9]": {"system": "human topoisomerase 2alpha", "assay": "Selectivity ratio of IC50 for inhibition of human topoisomerase 2alpha to IC50 for inhibition of Escherichia coli topoisomerase IV", "assay_type": "toxicity", "settings": "read-out: Ratio IC50"}, "HepG2": {"system": "HepG2", "assay": "Cytotoxicity against human HepG2 cells upto 100 uM by lactate dehydrogenase assay", "assay_type": "cell-based", "how_it_was_run": "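HepG2 or MCF-7 cells grown in EMEM with 2 mM L-glutamine, penicillin/streptomycin, 10% FBS at 37 °C, 5% CO2; LDH release kit per manufacturer, test concentrations up to 100 µM.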"}, "Escherichia coli [10]": {"system": "Escherichia coli", "assay": "Antibacterial activity against Escherichia coli MG1655 harboring GyrB R136C mutant assessed as inhibition of bacterial growth in presence of efflux pump inhibitor PAbetaN by CLSI protocol based broth microdilution assay", "assay_type": "functional", "how_it_was_run": "as §1"}, "DNA gyrase [11]": {"target": "DNA gyrase (Staphylococcus aureus, UniProt P0A0K8+P20831)", "assay": "Inhibition of Staphylococcus aureus DNA gyrase assessed reduction in supercoiling of relaxed pNO1 DNA measured after 30 mins by fluorescence assay"}, "[12]": {"assay": "Drug metabolism in rat liver S9 fraction assessed as hydroxylated methyl-pyrrole moiety metabolite", "assay_type": "ADME, subcellular"}, "Pseudomonas aeruginosa [13]": {"system": "Pseudomonas aeruginosa", "assay": "Antibacterial activity against Pseudomonas aeruginosa ATCC 27853 assessed as inhibition of bacterial growth by CLSI protocol based broth microdilution assay", "assay_type": "functional"}, "[14]": {"assay": "Genotoxicity in CHO-K1 cells upto 16 uM by invitro micronucleus test", "assay_type": "cell-based, Cricetulus griseus", "settings": "chinese hamster"}, "[15]": {"assay": "Ratio of genotoxicity in CHO-K1 cells in presence of rat liver S9 fraction by invitro micronucleus test to MIC for vancomycin-resistant Staphylococcus aureus ATCC 700699", "assay_type": "toxicity, cell-based", "settings": "CHO-K1 cells with rat liver S9 fraction"}, "Escherichia coli [16]": {"system": "Escherichia coli", "assay": "Antibacterial activity against clinical isolate ciprofloxacin resistance Escherichia coli 31995 assessed as inhibition of bacterial growth by CLSI protocol based broth microdilution assay", "assay_type": "functional", "how_it_was_run": "as §1"}, "Staphylococcus aureus [17]": {"system": "Staphylococcus aureus", "assay": "Antibacterial activity against vancomycin-resistant Staphylococcus aureus ATCC 700699 harboring GyrB R144I mutant assessed as inhibition of bacterial growth by CLSI protocol based broth microdilution assay", "assay_type": "functional", "how_it_was_run": "as §1"}, "Staphylococcus aureus [18]": {"system": "Staphylococcus aureus", "assay": "Ratio of MIC for methicillin-resistant Staphylococcus aureus ATCC 43300 harboring GyrB R144I mutant to MIC for methicillin-resistant wild type Staphylococcus aureus ATCC 43300", "assay_type": "functional"}, "Escherichia coli [19]": {"system": "Escherichia coli", "assay": "Antibacterial activity against Escherichia coli 20204 assessed as inhibition of bacterial growth by CLSI protocol based broth microdilution assay", "assay_type": "functional"}, "[20]": {"assay": "Inhibition of Escherichia coli topoisomerase assessed as reduction in relaxation of supercoiled pNO1 DNA measured after 30 mins by fluorescence assay", "how_it_was_run": "(§2)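 Enzyme run per an earlier-reported procedure; IC50 fitted from seven inhibitor concentrations, mean of three independent measurements.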"}, "[21]": {"assay": "Ratio of genotoxicity in CHO-K1 cells by invitro micronucleus test to MIC for vancomycin-resistant Staphylococcus aureus ATCC 700699", "assay_type": "toxicity, cell-based", "settings": "hamster"}, "[22]": {"assay": "Ratio of genotoxicity in CHO-K1 cells in presence of rat liver S9 fraction by invitro micronucleus test to MIC for Enterococcus faecalis ATCC 29212", "assay_type": "toxicity, cell-based", "settings": "CHO-K1 cells with rat liver S9 fraction"}, "Acinetobacter baumannii [23]": {"system": "Acinetobacter baumannii", "assay": "Antibacterial activity against Acinetobacter baumannii ATCC 17978 assessed as inhibition of bacterial growth by CLSI protocol based broth microdilution assay", "assay_type": "functional"}, "DNA gyrase [24]": {"target": "DNA gyrase (Escherichia coli, UniProt P0AES4+P0AES6)", "assay": "Inhibition of Escherichia coli DNA gyrase assessed as reduction in supercoiling of relaxed pNO1 DNA measured after 30 mins by fluorescence assay"}, "[25]": {"assay": "Ratio of genotoxicity in CHO-K1 cells by invitro micronucleus test to MIC for Enterococcus faecalis ATCC 29212", "assay_type": "toxicity, cell-based", "settings": "hamster"}, "[26]": {"system": "human topoisomerase 2alpha", "assay": "Selectivity ratio of IC50 for inhibition of human topoisomerase 2alpha to IC50 for inhibition of Staphylococcus aureus topoisomerase IV", "assay_type": "toxicity", "settings": "read-out: Ratio IC50"}, "Staphylococcus aureus [27]": {"system": "Staphylococcus aureus", "assay": "Ratio of MIC for vancomycin-resistant Staphylococcus aureus ATCC 700699 harboring GyrB […] mutant to MIC for vancomycin-resistant wild type Staphylococcus aureus ATCC 700699", "assay_type": "functional"}, "Staphylococcus aureus [28]": {"system": "Staphylococcus aureus", "assay": "Antibacterial activity against vancomycin-resistant wild type Staphylococcus aureus ATCC 700699 assessed as inhibition of bacterial growth by CLSI protocol based broth microdilution assay", "assay_type": "functional", "how_it_was_run": "as §1"}, "Acinetobacter baumannii [29]": {"system": "Acinetobacter baumannii", "assay": "Antibacterial activity against clinical isolate ciprofloxacin resistance Acinetobacter baumannii ATCC BAA-1605 assessed as inhibition of bacterial growth by CLSI protocol based broth microdilution assay", "assay_type": "functional", "how_it_was_run": "as §1"}, "[30]": {"assay": "Ratio of genotoxicity in CHO-K1 cells in presence of rat liver S9 fraction by invitro micronucleus test to MIC for methicillin-resistant wild type Staphylococcus aureus ATCC 43300", "assay_type": "toxicity, cell-based", "settings": "CHO-K1 cells with rat liver S9 fraction"}, "[31]": {"assay": "Inhibition of Staphylococcus aureus topoisomerase assessed as reduction in relaxation of supercoiled pNO1 DNA measured after 30 mins by fluorescence assay", "how_it_was_run": "as §2"}, "[32]": {"assay": "Drug metabolism in rat liver S9 fraction assessed as direct glucuronide conjugate", "assay_type": "ADME, subcellular"}, "Staphylococcus aureus [33]": {"system": "Staphylococcus aureus", "assay": "Antibacterial activity against methicillin-resistant wild type Staphylococcus aureus ATCC 43300 assessed as inhibition of bacterial growth by CLSI protocol based broth microdilution assay", "assay_type": "functional", "how_it_was_run": "as §1"}, "Pseudomonas aeruginosa [34]": {"system": "Pseudomonas aeruginosa", "assay": "Antibacterial activity against Pseudomonas aeruginosa 19488 assessed as inhibition of bacterial growth by CLSI protocol based broth microdilution assay", "assay_type": "functional"}, "Escherichia coli [35]": {"system": "Escherichia coli", "assay": "Antibacterial activity against clinical isolate ciprofloxacin resistance Escherichia coli 31859 assessed as inhibition of bacterial growth by CLSI protocol based broth microdilution assay", "assay_type": "functional", "how_it_was_run": "as §1"}}, "data": [{"smiles": "Cc1[nH]c(C(=O)Nc2nc3c(OCc4ccsc4)cc(C(=O)O)cc3s2)c(Cl)c1Cl", "values": [{"measurement": "MIC", "setting": "Escherichia coli [1]", "value": "> 64", "unit": "µg/mL"}, {"measurement": "MIC", "setting": "Klebsiella pneumoniae", "value": 2, "unit": "µg/mL"}, {"measurement": "Ratio", "setting": "Staphylococcus aureus [2]", "value": 2}, {"measurement": "MIC", "setting": "Staphylococcus aureus [3]", "value": 0.0625, "unit": "µg/mL"}, {"measurement": "selectivity ratio", "setting": "[4]", "value": 123}, {"measurement": "MIC", "setting": "Escherichia coli [5]", "value": 0.125, "unit": "µg/mL"}, {"measurement": "MIC", "setting": "Staphylococcus aureus [6]", "value": 0.25, "unit": "µg/mL"}, {"measurement": "Drug metabolism", "setting": "[7]", "value": "Metabolite_Detected"}, {"measurement": "selectivity ratio", "setting": "[8]", "value": 450}, {"measurement": "selectivity ratio", "setting": "[9]", "value": 13}, {"measurement": "Activity", "setting": "HepG2", "value": "Non-Toxic"}, {"measurement": "MIC", "setting": "Escherichia coli [10]", "value": 2, "unit": "µg/mL"}, {"measurement": "IC50", "setting": "DNA gyrase [11]", "value": "< 10", "unit": "nM"}, {"measurement": "Drug metabolism", "setting": "[12]", "value": "Metabolite_Detected"}, {"measurement": "MIC", "setting": "Pseudomonas aeruginosa [13]", "value": 2, "unit": "µg/mL"}, {"measurement": "Activity", "setting": "[14]", "value": "Non-Toxic"}, {"measurement": "selectivity ratio", "setting": "[15]", "value": 957}, {"measurement": "MIC", "setting": "Escherichia coli [16]", "value": 2, "unit": "µg/mL"}, {"measurement": "MIC", "setting": "Staphylococcus aureus [17]", "value": 0.0625, "unit": "µg/mL"}, {"measurement": "Ratio", "setting": "Staphylococcus aureus [18]", "value": 4}, {"measurement": "MIC", "setting": "Escherichia coli [19]", "value": 1, "unit": "µg/mL"}, {"measurement": "IC50", "setting": "[20]", "value": 340, "unit": "nM"}, {"measurement": "selectivity ratio", "setting": "[21]", "value": 247}, {"measurement": "selectivity ratio", "setting": "[22]", "value": 1920}, {"measurement": "MIC", "setting": "Acinetobacter baumannii [23]", "value": 1, "unit": "µg/mL"}, {"measurement": "IC50", "setting": "DNA gyrase [24]", "value": "< 10", "unit": "nM"}, {"measurement": "selectivity ratio", "setting": "[25]", "value": 495}, {"measurement": "selectivity ratio", "setting": "[26]", "value": 54}, {"measurement": "Ratio", "setting": "Staphylococcus aureus [27]", "value": 2}, {"measurement": "MIC", "setting": "Staphylococcus aureus [28]", "value": 0.0313, "unit": "µg/mL"}, {"measurement": "MIC", "setting": "Acinetobacter baumannii [29]", "value": 0.5, "unit": "µg/mL"}, {"measurement": "selectivity ratio", "setting": "[30]", "value": 478}, {"measurement": "IC50", "setting": "[31]", "value": 84, "unit": "nM"}, {"measurement": "Drug metabolism", "setting": "[32]", "value": "Metabolite_Detected"}, {"measurement": "MIC", "setting": "Staphylococcus aureus [33]", "value": 0.0625, "unit": "µg/mL"}, {"measurement": "MIC", "setting": "Pseudomonas aeruginosa [34]", "value": 16, "unit": "µg/mL"}, {"measurement": "MIC", "setting": "Escherichia coli [35]", "value": 2, "unit": "µg/mL"}]}]}
